Test results reported in ChEMBL document CHEMBL3351276, “Structural basis for rational design of inhibitors targeting Trypanosoma cruzi sterol 14α-demethylase: two regions of the enzyme molecule potentiate its inhibition” (J Med Chem, 2014).

Legend:
[1] = target: Sterol 14-alpha demethylase (Trypanosoma cruzi (strain CL Brener)) (UniProt Q7Z1V1); experiment: Binding affinity to Trypanosoma cruzi CYP51 by spectral ligand binding assay
In short: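 Full-length Tulahuen T. cruzi CYP51 at ~1 μM in 20 mM K-phosphate pH 7.4, 200 mM NaCl, 0.1 mM EDTA, 25 °C, 5 cm path. Ligand is titrated 0.2–2.0 μM in 0.2 μM steps, with DMSO matched in the reference cuvette. The Soret red-shift difference spectra (peak-to-trough ΔA) are fit to a quadratic tight-binding equation, giving Ks and ΔAmax/Ks.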

[2] = target: Sterol 14-alpha demethylase (Trypanosoma cruzi (strain CL Brener)) (UniProt Q7Z1V1); experiment: Inhibition of Trypanosoma cruzi CYP51 assessed as substrate conversion level using [3H]eburicol substrate at inhibitor/enzyme molar ratio of 2 after 1 hr by HPLC method; parameters: scale not given: the % may be the effect or the level left
In short: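 Reconstituted full-length CYP51 (1 μM) with 2 μM CPR, 100 μM dilauroylphosphatidylcholine, and an isocitrate dehydrogenase/isocitrate system in 20 mM MOPS pH 7.4, 50 mM KCl, 5 mM MgCl₂, 10% glycerol. [³H]eburicol is final 50 μM; enzyme/substrate/inhibitor ratio is 1:50:2. After 5 min preincubation at 37 °C, 100 μM NADPH starts the 1 h reaction. Sterols are ethyl acetate-extracted and resolved by reverse-phase HPLC with radiodetection.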

Trypanosoma cruzi [3] = experiment: Antitrypanosomal activity against Trypanosoma cruzi Tulahuen trypomastigotes expressing green florescent protein infected in cardiomyocytes assessed as inhibition of parasite growth after 72 hrs by fluorescence microscopy; type: functional, organism-based
In short: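 GFP-expressing T. cruzi Tulahuen 20A-clone trypomastigotes infect cardiomyocyte monolayers at 10 parasites per cell in DMEM + 10% FBS; unbound parasites are washed off. At 24 h, inhibitors (1–25 nM, in DMSO/phenol-red-free DMEM) are added and cultured 48 h, in triplicate. At 72 h, infection is read as fluorescence (RFU), or cells are fixed in paraformaldehyde and stained with DAPI/phalloidin for microscopy. Posaconazole is the control.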

Trypanosoma cruzi [4] = experiment: Antitrypanosomal activity against Trypanosoma cruzi Tulahuen trypomastigotes expressing green florescent protein infected in cardiomyocytes assessed as inhibition of parasite growth at 10 nM after 72 hrs by fluorescence microscopy; type: functional

Sequence of Sterol 14-alpha demethylase (Trypanosoma cruzi (strain CL Brener)) (Q7Z1V1 whole entry, looked up): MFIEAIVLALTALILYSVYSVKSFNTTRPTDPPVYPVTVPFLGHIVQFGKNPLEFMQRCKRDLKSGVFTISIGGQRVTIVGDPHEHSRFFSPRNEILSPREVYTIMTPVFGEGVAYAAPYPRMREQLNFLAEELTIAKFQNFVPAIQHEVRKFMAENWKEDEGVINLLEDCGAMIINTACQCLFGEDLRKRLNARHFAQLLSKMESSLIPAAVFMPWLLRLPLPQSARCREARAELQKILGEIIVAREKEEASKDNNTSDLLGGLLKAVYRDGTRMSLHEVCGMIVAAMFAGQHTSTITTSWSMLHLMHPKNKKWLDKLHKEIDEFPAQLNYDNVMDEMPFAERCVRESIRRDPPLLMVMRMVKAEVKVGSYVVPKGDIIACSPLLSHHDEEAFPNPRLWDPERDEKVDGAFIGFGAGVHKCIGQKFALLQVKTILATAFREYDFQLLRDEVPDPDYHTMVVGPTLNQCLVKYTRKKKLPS

| SMILES | Ks [1] [µM] | Activity [2] [%] | EC50 (Trypanosoma cruzi [3]) [nM] | inhibition at 0.01 µM (Trypanosoma cruzi [4]) [%] |
| --- | --- | --- | --- | --- |
| O=C(NCCCn1ccnc1)O[C@H](Cn1ccnc1)c1ccc(F)cc1 | 0.6 | 93.9 | – | – |
| CC(C)c1ccc(NC(=O)O[C@@H](Cn2ccnc2)c2ccc(Cl)cc2)cc1 | – | 90 | 22 | 30.5 |
| CC(C)c1ccc(NC(=O)O[C@H](Cn2ccnc2)c2ccc(Cl)cc2)cc1 | – | 1.9 | 1 | 74.5 |
| O=C(NCCCn1ccnc1)O[C@@H](Cn1ccnc1)c1ccc(F)cc1 | 0.087 | 89.2 | – | – |
| CC(C)c1ccc(NC(=O)O[C@@H](Cn2ccnc2)c2ccc(F)cc2)cc1 | 0.083 | 86.5 | 20 | 32.1 |
| CC[C@@H]([C@H](C)O)n1ncn(-c2ccc(N3CCN(c4ccc(OC[C@@H]5CO[C@@](Cn6cncn6)(c6ccc(F)cc6F)C5)cc4)CC3)cc2)c1=O [POSACONAZOLE] | – | – | 5 | 64 |
| CC(C)c1ccc(NC(=O)O[C@H](Cn2ccnc2)c2ccc(F)cc2)cc1 | 0.032 | 8.5 | 5.5 | 69.3 |
| O=C(Nc1ccc(Sc2ccc([N+](=O)[O-])cc2)cc1)O[C@@H](Cn1ccnc1)c1ccc(Cl)cc1 | 0.715 | 52.5 | 2.5 | 62.5 |
| O=C(Nc1ccc(N2CCN(c3ccc(Cl)c(Cl)c3)CC2)cc1)O[C@H](Cn1ccnc1)c1ccc(Cl)cc1Cl | – | 3.8 | 1.3 | 73.5 |
| O=C(O[C@@H](Cn1ccnc1)c1ccccc1)c1ccc(-c2ccccc2)cc1 | 0.087 | 79.5 | 15 | 29.5 |
| O=C(Nc1ccc(N2CCN(c3ccc(Cl)c(Cl)c3)CC2)cc1)O[C@@H](Cn1ccnc1)c1ccc(Cl)cc1Cl | – | 0.8 | 1.2 | 83 |
| O=C(O[C@H](Cn1ccnc1)c1ccccc1)c1ccc(-c2ccccc2)cc1 | 0.046 | 0.7 | 1.2 | 76.3 |
| O=C(Nc1ccc(Sc2ccc([N+](=O)[O-])cc2)cc1)O[C@H](Cn1ccnc1)c1ccc(Cl)cc1 | 0.162 | 12.5 | 1.5 | 70 |
